The list is not random: actives were taken first. Their share in the collection is about 2.4%.
MOR-DOR ag-1: OPRM1-OPRD1 heterodimerization agonism; P35372+P41143; cells, luminescence; activation, % at 9.3 µM; 0.3% of 340,000 active; in the data active = activation above about 18%
MC4R ag barr: agonists of human melanocortin 4 receptor (MC4R) beta-arrestin; P32245; U2OS MC4R beta-arrestin complementation, luminescence; percent of melanotan II response, DMSO zero; activation, % at 8.9 µM; 0.98% of 360,000 active;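 active = activation above a per-plate cutoff, the mean activation of sample wells on that plate plus 3 SD, cut at about 8% in these data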
Target sequence (P32245 whole entry, looked up): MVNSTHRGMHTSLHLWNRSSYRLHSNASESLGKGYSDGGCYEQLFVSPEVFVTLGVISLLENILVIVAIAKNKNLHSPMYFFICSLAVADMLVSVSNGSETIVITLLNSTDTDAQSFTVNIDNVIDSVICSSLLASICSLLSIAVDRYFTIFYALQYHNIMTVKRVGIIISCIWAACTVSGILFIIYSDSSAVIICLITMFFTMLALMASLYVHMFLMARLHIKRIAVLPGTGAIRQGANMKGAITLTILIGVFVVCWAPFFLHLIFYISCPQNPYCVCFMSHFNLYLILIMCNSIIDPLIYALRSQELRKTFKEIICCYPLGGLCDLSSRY
MOR-DOR inv ag-1: mu-delta opioid heterodimer inverse agonism; P35372+P41143; cell-based MOR-DOR heterodimer luminescence; inhibition, % at 9.3 µM; 0.21% of 340,000 active; AID 504357; in the data active = inhibition above about 22%, passing the limit was not always enough
HTR5A ag: counter-screen for OPRM1-OPRD1 agonists: human HTR5A agonism | HTR5A agonist assay, luminescence, cell-based | 0.61% of 340,000 active | activation, % at 9.3 µM; in the data active = activation mostly above about 9.5%, no sharp cut-off; inactive = mostly below about 7.6%
Target sequence (P47898 whole entry, looked up): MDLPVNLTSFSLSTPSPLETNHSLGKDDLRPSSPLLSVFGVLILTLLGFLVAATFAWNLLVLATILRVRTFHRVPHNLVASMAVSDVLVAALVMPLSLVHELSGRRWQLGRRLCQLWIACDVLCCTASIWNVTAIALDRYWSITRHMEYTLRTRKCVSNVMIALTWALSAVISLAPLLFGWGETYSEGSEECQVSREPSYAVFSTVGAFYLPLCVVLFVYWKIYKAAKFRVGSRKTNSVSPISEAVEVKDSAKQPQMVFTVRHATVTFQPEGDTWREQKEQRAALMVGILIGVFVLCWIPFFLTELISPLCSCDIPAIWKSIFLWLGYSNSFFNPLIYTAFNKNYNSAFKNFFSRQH
HTR5A inv ctr: counter-screen for OPRM1-OPRD1 inverse agonists: human HTR5A inverse agonism; inhibition, % at 9.3 µM; 0.083% of 340,000 active; HTR5A cell line, luminescence; in the data active = inhibition mostly above about 23%, no sharp cut-off; inactive = mostly below about 18%
MC4R antagonist: antagonists of human melanocortin 4 receptor (MC4R); MC4R-expressing cells, MTII-stimulated cAMP, LANCE TR-FRET; AID 540295; 0.48% of 360,000 active; inhibition, % at 6.5 µM;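 active = inhibition above its plate's cutoff, the mean of tested wells on that plate plus 3 SD, cut at about 29% in these data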
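material = U2OS cells stably expressing human melanocortin 4 receptor (MC4R) | also added = Melanotan II challenge | dosing = single nominal compound dose of 6.5 µM | detection = TR-FRET with Eu-cAMP and labeled anti-cAMP, 671 nm | replication = singlicate | timing = compound 30 min, challenge 1 h, detection 1 h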
OPRM1-D1 inv cf: confirmation of human OPRM1-OPRD1 heterodimerization inverse agonists; cells expressing OPRM1/OPRD1 heterodimer, luminescence; shares compounds with MOR-DOR inv ag-1; 20% of 580 active; inhibition, % at 9.3 µM; in the data active = inhibition above about 32%
HTR5A inv ctr2: counter-screen for OPRM1-OPRD1 inverse agonists: human HTR5A inverse agonism | shares compounds with MOR-DOR inv ag-1 | HTR5A-expressing cells, luminescence | inhibition, % at 9.3 µM | 580 tested, under 10 active
MOR-DOR inv ag-2: inverse agonist of OPRM1-OPRD1 heterodimerization in HTR5A counter-screen. shares compounds with HTR5A inv ctr. U2OS counter-screen cells, complementation luminescence. inhibition, % at 9.3 µM. 190 tested, under 10 active. AID 504912
HTR5A inv confrm: HTR5A (human) inverse agonism, confirmation. shares compounds with HTR5A inv ctr. HTR5A-expressing cells, luminescence. inhibition, % at 9.3 µM. 190 tested, under 10 active. AID 504916
MOR-DOR ag-2: promotes OPRM1-OPRD1 heterodimerization in HTR5A counter-screen | 13% of 800 active | activation, % at 9.3 µM | AID 504913 | U2OS counter-screen cells, complementation luminescence, 3 h | shares compounds with HTR5A ag; in the data active = activation above about 18%
HTR5A ag confirm: HTR5A (human) agonism, confirmation. 17% of 800 active. AID 504915. activation, % at 9.3 µM. HTR5A agonist cell assay, luminescence. shares compounds with HTR5A ag; in the data active = activation above about 17%
Each line names hits and unclear results; the compound was inactive in the other large screens (follow-up assays come after a bar, where shown). Unless noted, the rule behind the calls is not given here.

COP(=O)(Cc1ccc(C#N)o1)OC	HTR5A ag 15.4 | MOR-DOR ag-2 inactive | HTR5A ag confirm inactive
Cc1cc(O)c2c3c(c(=O)oc2c1)CCC(C)C3 (centres undefined)	none
N/C(=N/[N+](=O)[O-])N1CCN(C(=O)Oc2ccc([N+](=O)[O-])cc2)CC1	none
COCCCn1c(N)c(C(=O)OCCOC)c2nc3ccccc3nc21	none
C[C@H]1CCC/C=C/C2C[C@H](O)CC2[C@H](O)/C=C/C(=O)O1 (some centres undefined)	MOR-DOR inv ag-1 38.5 | OPRM1-D1 inv cf inactive | HTR5A inv ctr2 inactive
COc1ccc2[nH]cc(CCN)c2c1	HTR5A ag 59.9 | MOR-DOR ag-2 inactive | HTR5A ag confirm inactive
N#Cc1c(Br)n(C2OC(CO)C(O)C2O)c2ncnc(N)c12 (centres undefined)	HTR5A ag 80.8 | MOR-DOR ag-2 32.3 | HTR5A ag confirm 24.1
CCCC1(CC(C)CC)C(=O)NC(=O)NC1=O (centres undefined)	none (no result: MOR-DOR ag-1, MOR-DOR inv ag-1, HTR5A ag, HTR5A inv ctr)
C[C@H]1CCC[C@@H](O)CCC/C=C/c2cc(O)cc(O)c2C(=O)O1	none
COc1ccccc1CCNC1CCCCCC1	none
Cc1c(CCC(=O)N2C[C@H]3C[C@@H](C2)c2cccc(=O)n2C3)c(=O)oc2c(C)c(O)ccc12	none (no result: MOR-DOR ag-1, MOR-DOR inv ag-1, HTR5A ag, HTR5A inv ctr)
CC(Cc1ccccc1)/[N+]([O-])=C\c1ccc(C(F)(F)F)cc1 (centres undefined)	none
CCCC1CCCCC12C(=O)NC(=O)NC2=O (centres undefined)	none
COCCn1c(O)c(/C=N/NC(=O)CSC(=S)N2CCCC2)c(=O)[nH]c1=S	HTR5A inv ctr 30.1 | MOR-DOR inv ag-2 inactive | HTR5A inv confrm inactive
Cc1ccc(-c2ccc(=O)n(CC(=O)N3CCC4(CC3)OCCO4)n2)cc1	none
CCC(CO)NC(=O)C1C=C2c3cccc4[nH]cc(c34)CC2N(C)C1 (centres undefined)	HTR5A ag 74.7 | MOR-DOR ag-2 inactive | HTR5A ag confirm 88.0
c1ccc2c(NC3=NCCS3)cccc2c1	HTR5A ag 18.0 | MOR-DOR ag-2 inactive | HTR5A ag confirm 21.2
CN1C[C@H](CO)C[C@@H]2c3cccc4[nH]cc(c34)C[C@H]21	HTR5A ag 16.3 | MOR-DOR ag-2 inactive | HTR5A ag confirm 23.3
COCCOC(=O)c1c(N)n(Cc2ccco2)c2nc3ccccc3nc12	MOR-DOR inv ag-1 28.6 | OPRM1-D1 inv cf inactive | HTR5A inv ctr2 inactive
CN1CCN(c2c(F)cc([N+](=O)[O-])c(N)c2Br)CC1	HTR5A inv ctr 34.1 | MOR-DOR inv ag-2 inactive | HTR5A inv confrm inactive
COC(=O)c1c(N)n(Cc2ccc(OC)cc2)c2nc3ccccc3nc12	MOR-DOR inv ag-1 32.1 | OPRM1-D1 inv cf inactive | HTR5A inv ctr2 inactive
Cc1cc(O)c2c(c1)OC(C)(C)C1=C2CC(C)CC1 (centres undefined)	HTR5A ag 15.2 | MOR-DOR ag-2 inactive | HTR5A ag confirm inactive
CC(C)OC(=O)c1c(N)n(Cc2ccco2)c2nc3ccccc3nc12	none
CC(N)Cc1c[nH]c2ccc(OCc3cccs3)cc12 (centres undefined)	none
COC(=O)C1=C(c2ccc(OC)c(OC)c2)C[C@@H]2CC[C@H]1N2C(=O)NC1Cc2ccccc2C1	none
CN(C)C(=O)O/N=C(\N)COc1ccc(C(C)(C)C)cc1	HTR5A ag 28.6 | MOR-DOR ag-2 inactive | HTR5A ag confirm inactive
CCOC(=O)c1c(NS(=O)(=O)c2ccccc2)n(CCCOC)c2nc3ccccc3nc12	MOR-DOR inv ag-1 45.9 | OPRM1-D1 inv cf inactive | HTR5A inv ctr2 inactive
CC1CCC/C=C/C2CC(O)CC2C(O)/C=C/C(=O)O1 (centres undefined)	MOR-DOR inv ag-1 38.2 | OPRM1-D1 inv cf inactive | HTR5A inv ctr2 inactive
Cc1ncoc1C(=O)NCC1=C(c2ccc3ccccc3c2)C[C@@H]2CC[C@H]1N2Cc1ccco1	none (no result: MOR-DOR ag-1, MOR-DOR inv ag-1, HTR5A ag, HTR5A inv ctr)
O=[N+]([O-])c1ccc(O)c([N+](=O)[O-])c1	none
C/C(=N\N1CCCCC1c1cccnc1)c1c(O)n(C2CCCCC2)c(=S)[nH]c1=O (centres undefined)	none
CN1C2CCC1CC(OC(=O)c1cc(Cl)cc(Cl)c1)C2 (centres undefined)	none
C=CCn1c(O)c(C(C)=NCCN2CCCCC2)c(=O)[nH]c1=O	none
CCC(CO)(C(=O)OC1CC2CCC(C1)N2C)c1ccccc1 (centres undefined)	HTR5A ag 16.2 | MOR-DOR ag-2 inactive | HTR5A ag confirm inactive
O=C(C[N+]12CCN(CC1)CC2)NCCc1ccc(Cl)cc1Cl	none
CCCC12CN3CC(CCC)(CN(C1)C3c1ccccn1)C2=O (centres undefined)	none
C=CCn1c(O)c(/C(C)=N/N2CCCCC2)c(=O)[nH]c1=O	HTR5A ag 19.5 | MOR-DOR ag-2 inactive | HTR5A ag confirm inactive
ON1C2CCCCC2N(O)C1c1ccccc1F (centres undefined)	MOR-DOR inv ag-1 54.4 | OPRM1-D1 inv cf inactive | HTR5A inv ctr2 inactive
CC(N)Cc1c[nH]c2ccc(O)cc12 (centres undefined)	HTR5A ag 34.9 | MOR-DOR ag-2 inactive | HTR5A ag confirm 60.0
COC(=O)C1=C(c2ccc(F)cc2F)C[C@@H]2CC[C@H]1N2C(=O)NCc1ccc2c(c1)OCO2	HTR5A ag 21.2 | MOR-DOR ag-2 inactive | HTR5A ag confirm inactive
O=c1[nH]c(O)c(N=Nc2cc([N+](=O)[O-])ccc2O)c(=O)[nH]1	HTR5A inv ctr 27.8 | MOR-DOR inv ag-2 inactive | HTR5A inv confrm inactive
c1ccc2c(CCNC3CCCCC3)c[nH]c2c1	HTR5A ag 25.3 | MOR-DOR ag-2 inactive | HTR5A ag confirm 35.9
CCN1C[C@]2(C)CC[C@H](O)[C@]34C1[C@H](C[C@H]23)[C@@]1(O)C[C@H](OC)[C@H]2C[C@@H]4[C@@H]1C2O (some centres undefined)	none

Source: PubChem BioAssay (The Scripps Research Institute Molecular Screening Center)
